# Diaph act CS – diaphorase activation or chemical reduction counter-screen; activation factor at 20 µM; Diaphorase/resazurin coupled assay, resorufin fluorescence, 16 min; active compounds read high; 1 = vehicle wells, 0 = NADH-free wells; 190,000 compounds, 0.005% hits;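 active means diaphorase activity raised at least twofold by the compound at 20 µM; inactive means activation factor below 2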
#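 System – purified diaphorase enzyme from Clostridium kluyveri · Input – enzyme 0.07 U/mL final · Also added – final NADH 0.114 mM, resazurin 0.1 mM · Measured by – fluorescence of resorufin, 544 nm excitation, 590 nm emission · Timing – 16 min enzyme reaction, ambient temperature · Measure – resorufin increase flagging diaphorase activators or reducers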
# Diaph inh CS – counter-screen for diaphorase-based assays: diaphorase inhibitors and chemical oxidizers; 190,000 compounds, 0.69% hits; inhibition, % at 20 µM; diaphorase resazurin-to-resorufin fluorescence, NADH, 16 min; bacterial (C. kluyveri) enzyme, not human;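 active means primary screen inhibition at 20 µM above a set limit, cut at about 50% in these data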;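 further: plate controls were DMSO with full reaction for no effect and wells lacking NADH for full effect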
#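 System: Bacterial diaphorase enzyme (C. kluyveri) | Incubation: 16-min room-temperature incubation before reading | Benchmarks: No-NADH positive control and DMSO neutral control | Measured by: Resorufin fluorescence 544/590 nm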
# PfG6PD inh – PfG6PD (Plasmodium falciparum) enzyme inhibition. PfGluPho enzyme, NADPH resazurin-diaphorase fluorescence. 350,000 compounds, 0.78% hits. inhibition, % at 20 µM. AID 504690;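 active means inhibition reaching at least a set limit at 20 µM in the primary screen, cut at about 59% in these data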;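 further: 0% = DMSO wells with substrate and 100% = DMSO wells lacking glucose-6-phosphate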
# G6PDH CS – inhibits Leuconostoc G6PDH, flagging false hits in G6PDH-based assays | Purified L. mesenteroides G6PDH, diaphorase/resazurin coupled fluorescence, 45 min | inhibition, % at 5 µM | 200,000 compounds, 0.12% hits | AID 1020; in the data active means inhibition above about 50%
# HKDC1 inhibitor – blocks human hexokinase HKDC1 activity; inhibition, % at 20 µM; Q2TB90; 340,000 compounds, 0.16% hits; AID 493160; recombinant HKDC1, G6PDH/diaphorase resazurin coupled fluorescence;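 active means inhibition above about 35% when tested at 20 µM, limit read from the data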;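 further: plate controls were DMSO wells with enzyme for no effect and DMSO wells lacking enzyme for full effect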
# Target sequence (Q2TB90 whole entry, looked up): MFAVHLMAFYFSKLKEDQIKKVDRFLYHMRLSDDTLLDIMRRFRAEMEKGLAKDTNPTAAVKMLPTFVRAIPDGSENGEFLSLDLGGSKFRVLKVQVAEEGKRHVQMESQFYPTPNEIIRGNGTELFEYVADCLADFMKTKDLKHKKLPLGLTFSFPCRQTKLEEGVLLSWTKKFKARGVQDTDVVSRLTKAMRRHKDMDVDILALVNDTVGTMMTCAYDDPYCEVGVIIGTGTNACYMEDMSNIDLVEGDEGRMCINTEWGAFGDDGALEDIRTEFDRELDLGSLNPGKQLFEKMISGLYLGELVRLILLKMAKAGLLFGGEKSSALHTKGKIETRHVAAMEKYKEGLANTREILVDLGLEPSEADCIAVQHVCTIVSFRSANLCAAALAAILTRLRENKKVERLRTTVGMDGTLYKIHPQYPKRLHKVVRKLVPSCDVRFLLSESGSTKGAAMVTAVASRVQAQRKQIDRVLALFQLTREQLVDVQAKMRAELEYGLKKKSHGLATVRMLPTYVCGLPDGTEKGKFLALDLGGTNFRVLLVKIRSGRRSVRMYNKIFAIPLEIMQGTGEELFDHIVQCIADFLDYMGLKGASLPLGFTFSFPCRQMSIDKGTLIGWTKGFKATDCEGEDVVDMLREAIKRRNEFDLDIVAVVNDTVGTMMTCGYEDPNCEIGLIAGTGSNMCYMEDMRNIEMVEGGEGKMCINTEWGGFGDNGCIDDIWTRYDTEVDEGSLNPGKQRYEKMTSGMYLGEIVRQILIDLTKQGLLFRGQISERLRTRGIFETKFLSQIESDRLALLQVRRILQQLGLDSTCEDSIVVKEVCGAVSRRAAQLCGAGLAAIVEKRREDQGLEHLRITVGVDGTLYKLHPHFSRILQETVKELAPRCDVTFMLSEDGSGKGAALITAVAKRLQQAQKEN
#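 Material – in-house recombinant HK5 (HKDC1) enzyme · Quantity – HKDC1 at 5 µg/mL · Buffer or medium – pH 8.0 Tris buffer with 10 mM MgCl2 · Reagent – glucose with 1 mM ATP · Dosing – single 20 µM dose · Times – reaction time 90 min, room temperature, protected from light · Technique – resorufin fluorescence at 613 nm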
# The depositor's hits bear a star; x = no result given. A selection: hits, their analogues and other compounds. The true share with any hit is near 1.2%.
SMILES,Diaph act CS,Diaph inh CS,PfG6PD inh,G6PDH CS,HKDC1 inhibitor
C[C@@H]1CN(Cc2nnnn2CC(=O)NCCCn2cccn2)C[C@H](C)O1,x,x,-17,x,x
Cc1ccc(S(=O)(=O)Nc2ccc(O)c(Sc3ncn[nH]3)c2)cc1,0.8,20,29,7,-5
O=C(O)CCNc1cc2ccccc2cc1C(=O)O,0.4,65*,52,40,12
C[C@@H]1CN([C@@H](C)CO)C(=O)c2cc(-c3ccncc3)cnc2O[C@H]1CN(C)C(=O)c1cccc(F)c1,x,x,11,x,x
c1cc(SSc2ccncc2)ccn1,x,x,65*,x,-5
c1coc(C2Nc3cccc4cccc(c34)N2)c1,0.3,70*,x,21,x
CC(=O)C(C(C)=O)c1c(Cl)c(O)c(O)c2c(C(=O)c3ccccc3)coc12,0.3,67*,46,7,4
COc1ccc2c(c1)-c1nc(/N=C/c3ccc(O)cc3)sc1CC2,0.4,56*,21,26,17
O=C(Nc1ccc2nc(-c3ccccn3)c(-c3ccccn3)nc2c1)N1CCOCC1,0.4,58*,6,25,13
C=CCc1cc(/C=C/c2nc(O)c([N+](=O)[O-])c(=O)[nH]2)cc(OC)c1O,0.3,71*,30,5,11
N#Cc1c2ccc(OCC(N)=O)cc2n2ccccc12,0.3,70*,43,44,11
N#Cc1c(N)nc2c3c(sc(=N)c2c1N)NC(=O)CC3c1c(F)cccc1Cl (configuration not stated),0.5,53*,5,-2,1
Nc1ncc(Br)cc1N=Cc1ccccc1,0.5,50,89*,12,10
CCCCCC(=O)Nc1cc(S(=O)(=O)N2CCCCC2)ccc1N1CCCCC1,x,x,19,x,1
O=[N+]([O-])C1C(c2ccccc2)C12c1ccccc1-c1ccccc12 (configuration not stated),x,x,33,x,x
COc1ccccc1/C=C/C=N/n1c(-c2ccc(C)cc2)n[nH]c1=S,0.7,28,7,-4,-11
C=CCn1c(N)c(C(=O)NCc2ccco2)sc1=S,0.9,11,20,-5,-3
CCCC1Nc2ccc(C(=O)O)cc2C2C=CCC12 (configuration not stated),0.9,10,6,11,19
N/C(COc1ncn(-c2ccccc2)n1)=N\S(=O)(=O)c1ccc(Cl)cc1Cl,0.4,61*,16,12,-8
CC(C)c1ccc(C(=O)OCC(=O)NC2CCCC2)cc1,x,x,-4,x,3
Nc1[nH]n(-c2ccccc2)c(=O)c1N=Nc1ccccc1,x,x,7,x,-3
CCOc1cccc(/C=N/NC(=S)Nc2ccccc2[N+](=O)[O-])c1O,1,0,-11,-5,-27
CC(=O)c1ccc(S(=O)(=O)Nc2ccc(C(=O)N3CCC3)cc2)cc1,x,x,4,x,5
CCOc1cccc(CNc2ccc(O)cc2)c1OCc1ccccc1Cl,0.6,43,56,5,14
CCn1c(SCC(=O)c2ccc(O)c(O)c2)nnc1-c1ccc(C)cc1,0.4,56*,-53,0,-15
SMILES,Diaph act CS,Diaph inh CS,PfG6PD inh,G6PDH CS,HKDC1 inhibitor
CCCc1cc(-c2nc(N)ncc2-c2ccc3c(c2)OCCCO3)c(O)cc1OC,0.7,26,71*,-41,8
COc1ccccc1NC(=O)COc1cccc2c1CCNC2=O,x,x,-7,x,-13
Oc1ccc(/C=N/Nc2cc(N3CCCC3)nc(N3CCCC3)n2)cc1O,0.4,62*,16,49,15
On1c2c(c3c4nonc4ccc31)CCCC2,0.4,56*,x,47,x
CNS(=O)(=O)c1ccc(CNC[C@H]2O[C@@H](n3ccc(N)nc3=O)[C@H](O)[C@@H]2O)cc1,x,x,5,x,x
CCO[C@H]1OC(C(=O)N2CCN(Cc3ccc4c(c3)OCO4)CC2)=C[C@@H](c2ccc3c(c2)OCO3)[C@@H]1CCCO,0.8,15,1,16,5
COc1ccccc1/C=C/C=N/n1c(-c2cc(C)[nH]n2)n[nH]c1=S,0.5,50*,17,6,-3
CS(=O)(=O)N(CC(=O)N/N=C/c1cc([N+](=O)[O-])ccc1Cl)c1ccccc1,0.9,9,54,0,-2
O=C(CNC(=O)c1cccs1)c1ccc([N+](=O)[O-])cc1,0.9,12,0,7,-4
O=C1NC(=O)C(Cc2ccccc2)(c2ccccc2)N1 (configuration not stated),x,x,4,x,-5
COc1cccc(C(=O)NC2CC3CCCC(C2)N3CC(=O)Nc2ccccc2)c1 (configuration not stated),0.4,58*,39,11,27
O=C(COC(=O)c1ccc(O)cc1O)Nc1ccc2c(c1)OCCO2,x,x,1,x,1
COc1cc2nc(=S)n3[nH]c(CCn4c(C)nc5ccccc54)nc3c2cc1OC,0.1,89*,56,-2,8
CCOC(=O)c1c(NC(=S)Nc2ccc(Cl)cc2)sc(C)c1C,0.9,8,-2,4,-9
CCOC(=O)c1ccccc1-c1csc(N)n1,0.2,81*,-7,6,-5
CC(=O)NC(c1ccc(Cl)cc1)c1c(O)ccc2ccc(O)cc12 (configuration not stated),0.7,26,39,54*,2
CN1C(=O)C2(Nc3ccccc3-c3nc4ccccc4n32)c2ccccc21 (configuration not stated),0.2,84*,15,1,12
COc1ccc(C(=O)CSc2n[nH]c(-c3ccco3)n2)cc1,0.8,20,-20,2,5
C[C@]12c3[nH]c4cc(-c5ccco5)ccc4c3CCN1C(=O)[C@@H](CC(=O)NCc1cccc(C(F)(F)F)c1)C[C@@H]2C(=O)N1CCCCC1,x,x,33,x,3
CC(=O)NC(c1cccs1)c1cc([N+](=O)[O-])c2cccnc2c1O (configuration not stated),0.6,44,22,61*,10
COc1cc(OC)c2c(=O)cc(-c3ccccc3)oc2c1,0.4,55*,8,8,12
CCSc1ncnc2c1sc1nc(-c3ccco3)c3c(c12)CC(C)(C)OC3,0.7,26,x,-9,x
CCOc1ccc(N(CC(=O)N2CCCC2)S(=O)(=O)c2ccc(Cl)cc2)cc1,x,x,-13,x,-5
CC(=O)N1C(=S)NC(=O)/C1=C1/C(=O)N(CC(=O)Nc2cccc(C)c2)c2ccccc21,0.3,67*,-7,3,8
CCN1C(=O)[C@H]2[C@@H](c3ccc(C(F)(F)F)cc3)N[C@]3(CCCN(Cc4ccccc4)C3=O)[C@H]2C1=O,x,x,3,x,x
C#CCOCCOCCOCCNc1nc(N2CCN(C(=O)[C@H](CCCCN)n3cc([C@@H](N)C(C)CC)nn3)CC2)nc(N2CCN(C(=O)[C@H](Cc3cc4ccccc4[nH]3)n3cc([C@@H](N)CC(C)C)nn3)CC2)n1 (some centres not stated),1.7,-67,60*,-10,4
CCCCN1C(=O)C(CC(=O)NC(c2ccccc2)c2ccccc2)CC(C(=O)N(C(C)C)C(C)C)=C1C (configuration not stated),x,x,-5,x,x
Cc1noc(NS(=O)(=O)c2ccc(NC(=O)CSc3nnc4c(n3)[nH]c3ccccc34)cc2)c1C,0.4,65*,-10,-2,3
CCOc1ccc(/C=C2\CCC(C3CCCC3)C2=O)cc1 (configuration not stated),x,x,12,x,-2
